Here are results for 2 substances from PMC4979993 (Nature structural & molecular biology, 2011).

“And” between values parts separate entries of the source, which are not always exact repeats. Equal values may be shown once. “Also recorded” adds a separate entry of the source.

The conditions of data set [1]: cited from earlier work.
The test system of another data set is amyloid fibrils. Conditions: previous bulk measurements; cited from earlier work.
The subject of data set [2] is Aβ1–40. Nature of the data set: TIRFM imaging of species in Aβ1–40 aggregation. The format is biochemical. The method in brief: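 Dual-label HiLyteFluor488/HiLyteFluor647 Aβ1–40 (monomer stocks in pH 12 NaOH, ice-sonicated 30 min) diluted into SSPE pH 7.4. Incubated 24 h at 37 °C with 200 rpm agitation. Human serum-derived clusterin was added at 4 h where used. Species on surface imaged by two-colour TIRFM (488 and 633 nm excitation, split-EMCCD, 7.9 frames s⁻¹). Sizes compared by two-sample, two-tailed, independent t-test.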

The test system of data set [3] is Aβ1–40. Nature of the data set: cTCCD single-molecule analysis of Aβ1–40 aggregation. The format is biochemical. The procedure, abridged:
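Equimolar HiLyteFluor488- and HiLyteFluor647-labeled Aβ1–40 (2 μM) in SSPE pH 7.4, 37 °C, 200 rpm agitation; with or without clusterin at 1:1 molar. Sampled every 2–3 h and diluted to picomolar for two-colour confocal coincidence detection (1 ms bins, stage scanned 200 µm s⁻¹). Coincident bursts were scored as oligomers. Apparent size came from their brightness relative to non-coincident monomer bursts; n=3.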

The next data set addresses Aβ1–40 fibrils (Homo sapiens, UniProt P05067). Briefly: cTCCD analysis of disaggregation of Aβ1–40 fibrils. Format: biochemical. Conditions: for ΔG° (dimer) / ΔG° (larger oligomer): from steady state apparent size distributions. The procedure, abridged: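 Fibrils grown statically from 8 μM labeled Aβ1–40, 72 h, 37 °C. Pelleted at ~10,000×g for 30 min, washed twice in SSPE pH 7.4, then resuspended. Where used, AlexaFluor647-labeled human serum clusterin was incubated with fibrils 12–16 h at 21 °C and unbound removed by centrifugation (100–200 nM bound). Released species tracked by cTCCD to plateau (~50 h). Rates fitted with monomolecular dissociation functions.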

The subject of data set [4] is Aβ1–40 fibril formation. Nature of the data set: Bulk aggregation / fibril formation of Aβ1–40. Format: biochemical. Particulars: HiLyteFluor488 or HiLyteFluor647 label, control experiments.
For a further data set, the system named is Aβ1–40 oligomers. Nature of the data set: Formation and persistence of clusterin:Aβ complexes. The format is binding. The method in brief:
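HiLyteFluor488 or HiLyteFluor647-labeled Aβ1–40, from NaOH-solubilised monomer in SSPE pH 7.4, is aggregated at 37 °C, 200 rpm, with AlexaFluor647-labeled human serum clusterin at 1:1 molar ratio, or released from pre-formed clusterin-bound fibrils. Complexes are diluted to […] at 21 °C and sampled over time by two-colour coincidence detection (cTCCD). Persistence is compared by two-tailed t-tests.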

Data set [5] deals with Aβ1–40 fibril formation. Particulars: cited from earlier work.
The mark [6] stands for this setting: Disaggregation, without clusterin, n=3, s.d.
Setting [7] is: Disaggregation, without clusterin, n=12, s.d.
The mark [8] stands for this setting: without clusterin, disaggregation, n=12.
[9] abbreviates: with clusterin, disaggregation, n=8.

For amyloid-β1–40 [Aβ1–40], in data set [1], the “Aβ1–40 clearance time in vivo” value is reported as ~ 14 h and the “Aβ1–40 production time in vivo” value is ~ 15 h. The “free energy of the formation of amyloid fibrils” value in the data set with amyloid fibrils is “–36 kJ mol^−1”. In the data set with Aβ1–40 [2] (2 μM Aβ1–40 without clusterin, 24 h aggregation, s.e.m.), the “average size of species present” value is 1400 ± 200 nm. Besides, the “oligomers as share of total number of molecules” value in the data set on Aβ1–40 [3] (30 nM Aβ1–40, 37 °C) was “approximately 1%”. Besides, in the data set with Aβ1–40 [3] (30 nM Aβ1–40, SSPE pH 7.4, 37 °C, agitation), the “concentration of oligomers formed” value stood at 300 pM. Further, in the data set with Aβ1–40 [3] (600 nM – 2 µM and 30 nM, aggregation and disaggregation), the “distribution of apparent oligomer sizes” value is reported as “decreased exponentially with increasing apparent size; also recorded: effectively the same as that formed at a concentration of 30 nM; also recorded: approximately exponential decrease with apparent size”. Also, the “oligomers as share of total molecules at peak” value in the data set with Aβ1–40 [3] (2 μM Aβ1–40, 37 °C) is “approximately 1%”. Besides, the “decrease in monomer concentration during growth phase of fibril formation” value with Aβ1–40 [3] (2 μM Aβ1–40, 37 °C, agitation) is given as 75%. Also, the “peak concentration of stable oligomeric species” value in the data set on Aβ1–40 [3] (2 μM Aβ1–40, SSPE pH 7.4, 37 °C, agitation) is on record as ~ 20 nM. Moreover, the “ΔG° (dimer)” value with Aβ1–40 [3] (Aggregation, without clusterin, from steady state apparent size distributions, n=4, s.d.) is −23.0 ± 2.9 (4) kJ mol^−1. The “range of oligomer sizes formed” value in the data set with Aβ1–40 [3] (cTCCD, apparent size) was “dimers to 50mers”. In the data set on Aβ1–40 [3] (~25–50 pM, 21 °C), the “stability of the majority of soluble oligomeric species” value was “over three”. Further, in the data set with Aβ1–40 fibrils (setting [6]), the “ΔG° (dimer)” value is recorded as −18.2 ± 0.5 (3) kJ mol^−1, the “ΔH° (dimer)” value was −43.8 ± 24.5 (3) kJ mol^−1 and the “ΔS° dimer” value is recorded as −80.8 ± 83.5 (3) kJ mol^−1. In the data set with Aβ1–40 fibrils (setting [7]), the “ΔG° (larger oligomer)” value is −38.9 ± 2.7 (12) kJ mol^−1, the “ΔH° (larger oligomer)” value is reported as −29.1 ± 0.3 (12) kJ mol^−1 and the “ΔS° larger than dimer” value is reported as 28.3 ± 1.1 (12) kJ mol^−1. In the data set with Aβ1–40 fibrils (setting [8]), the “Final concentration of all species” value is on record as 270 ± 20 (12) nM and the “Final concentration of oligomeric species” value was 0.16 ± 0.06 (12) nM. Further, in the data set with Aβ1–40 fibril formation [4], the “effect of fluorophores on bulk aggregation behavior” value is “neither fluorophore had any appreciable effect on the bulk aggregation behavior”.

As for “clusterin: extracellular chaperone protein, extracted from human serum”, in the data set on Aβ1–40 oligomers (all oligomers found during aggregation and disaggregation), the “binding to soluble oligomers” value is on record as “all of which interact with clusterin to form long-lived, stable complexes; also recorded: binds to all members of the ensemble of soluble oligomers”. Further, the “persistence of clusterin:Aβ complexes” value with Aβ1–40 oligomers (formed at 100 nM, after dilution at picomolar concentrations) is “over 200 h”. Also, the “reduction in average size of species present” value in the data set on Aβ1–40 [2] (2 μM Aβ1–40, 24 h aggregation, 2 µM clusterin added at 4 h, P-value 0.01) is reported as “approximately 50%”. In addition, the “effect on distribution of the sizes of Aβ1–40 oligomers” value in the data set on Aβ1–40 [3] (in presence of clusterin) is recorded as “not substantially altered”. The “ΔG° (dimer)” value with Aβ1–40 fibrils (Disaggregation, with clusterin, n=4, s.d.) is −25.8 ± 2.6 kJ mol^−1 and −25.8 ± 2.6 (4) kJ mol^−1. Further, the “ΔG° (larger oligomer)” value with Aβ1–40 fibrils (Disaggregation, with clusterin, n=12, s.d.) was −43.9 ± 1.0 kJ mol^−1 and −43.9 ± 1.0 (12) kJ mol^−1. Also, the “effect on rate and extent of fibril disaggregation” value with Aβ1–40 fibrils (clusterin bound to Aβ fibrils) is “decrease both the rate and the extent of fibril disaggregation”. Moreover, the “Rate of clusterin release” value in the data set with Aβ1–40 fibrils (with clusterin, disaggregation of fibrils, n=3, s.e.m.) was “(9.8 ± 0.9)×10^−7 (3) s^−1”. The “Final soluble clusterin concentration” value with Aβ1–40 fibrils (with clusterin, disaggregation, n=3) is listed as 90 ± 14 (3) nM. Moreover, in the data set with Aβ1–40 fibrils (setting [9]), the “Final concentration of all species” value is given as 120 ± 20 (8) nM and the “Final concentration of oligomeric species” value is reported as 0.42 ± 0.1 (8) nM. In addition, the “effect on monomer concentration” value with Aβ1–40 fibrils (with vs without clusterin, plateau region, n=8, P-value 0.0003, t-test) is “decreased monomer concentration”. Besides, the “effect on oligomer concentration / total oligomer population” value with Aβ1–40 fibrils (with vs without clusterin, plateau region, n=8, P-value 0.002, t-test) was “increased oligomer concentration; also recorded: increase in the total oligomer population”. The “effect on fibril formation, bulk measurements” value with Aβ1–40 fibril formation [5] is reported as “strongly inhibits fibril formation”.
